Results as given in ChEMBL document CHEMBL3875165, “Novel broad-spectrum and long-acting parenteral cephalosporins having an acyl cyanamide moiety at the C-3 terminal: Synthesis and structure-activity relationships” (Eur J Med Chem, 2016).

What was measured:
[1] = AUC (0 to infinity) in monkey at 20 mg/kg, iv administered as bolus dose by HPLC method; type: ADME, organism-based, Macaca mulatta; design: dose 20 mg/kg, time infinity, route intravenous; conditions: rhesus monkey, in vivo
Summary of the method: (§1)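 Three monkeys per group received a single iv bolus of 20 mg/kg (1 mL/kg). Plasma levels were measured by HPLC. AUC0-∞, CLtot and T1/2 came from a 2-compartment fit.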

[2] = Half life in monkey at 20 mg/kg, iv administered as bolus dose by HPLC method; type: ADME, organism-based, Macaca mulatta; conditions: rhesus monkey, in vivo; summary of the method: as §1
[3] = Total clearance in monkey at 20 mg/kg, iv administered as bolus dose by HPLC method; type: ADME, organism-based, Macaca mulatta; conditions: rhesus monkey, in vivo; summary of the method: as §1
[4] = Protein binding in ICR mouse plasma after 30 mins by ultra-filtration method; type: ADME, cell-free; conditions: read-out: PPB (converted)
Summary of the method: (§2)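 Mouse or monkey plasma was adjusted to pH 7 with CO2 and spiked with compound to a final 10 µg/ml. It was incubated 30 min at 37 °C, then ultrafiltered by centrifugation at 3200 rpm for 30 min at 25 °C. Free drug in the filtrate was measured by bioassay to give the bound fraction.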

[5] = Protein binding in cynomolgus monkey plasma after 30 mins by ultra-filtration method; type: ADME, cell-free, Macaca fascicularis; conditions: read-out: PPB (converted); summary of the method: as §2
Staphylococcus aureus = assay: Antibacterial activity against Staphylococcus aureus SMITH after 20 hrs by agar dilution method; type: functional
Summary of the method: (§3)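 Agar dilution MIC on Sensitivity Disk Agar-N with 2-fold serial drug dilutions. Overnight Mueller Hinton broth cultures were diluted to about 10^6 CFU/mL, and 1 µL spots were applied. Plates were incubated 20 h at 37 °C before scoring.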

Streptococcus pneumoniae [6] = assay: Antibacterial activity against penicillin-resistant Streptococcus pneumoniae SR16675 after 20 hrs by agar dilution method; type: functional; conditions: SR16675, 20 h
Summary of the method: (§4)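 Agar dilution on Sensitivity Disk Agar-N. Overnight Mueller Hinton broth cultures were diluted to about 10^6 CFU/mL, and 1 µL spots were placed on agar plates holding 2-fold serial dilutions of antibiotic. Plates were incubated 20 h at 37 °C and then MICs were scored.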

Streptococcus pneumoniae [7] = assay: Antibacterial activity against penicillin-resistant Streptococcus pneumoniae SR16750 after 20 hrs by agar dilution method; type: functional; conditions: SR16750, 20 h; summary of the method: as §4
Haemophilus influenzae [8] = assay: Antibacterial activity against beta-lactamase non-producing penicillin-resistant Haemophilus influenzae SR11435 after 20 hrs by agar dilution method; type: functional; conditions: SR11435, 20 h; summary of the method: as §4
Haemophilus influenzae [9] = assay: Antibacterial activity against beta-lactamase non-producing penicillin-resistant Haemophilus influenzae SR24106 after 20 hrs by agar dilution method; type: functional; conditions: SR24106, 20 h; summary of the method: as §4
Moraxella catarrhalis = assay: Antibacterial activity against Moraxella catarrhalis SR24290 after 20 hrs by agar dilution method; type: functional; conditions: SR24290, 20 h; summary of the method: as §3
Escherichia coli = assay: Antibacterial activity against Escherichia coli NIHJ JC-2 after 20 hrs by agar dilution method; type: functional; conditions: NIHJ JC-2, 20 h; summary of the method: as §3
[10] = Half life in mouse at 20 mg/kg, iv administered as bolus dose by band-culture bioassay; conditions: in vivo
[11] = Total clearance in mouse at 20 mg/kg, iv administered as bolus dose by band-culture bioassay; conditions: in vivo
[12] = AUC (0 to infinity) in mouse at 20 mg/kg, iv administered as bolus dose by band-culture bioassay; conditions: in vivo

| Structure (SMILES) | AUC [1] | half-life [2] | clearance [3] | fraction unbound at 0.5 h [4] | fraction unbound at 0.5 h [5] | MIC (Staphylococcus aureus) | MIC (Streptococcus pneumoniae [6]) | MIC (Streptococcus pneumoniae [7]) | MIC (Haemophilus influenzae [8]) | MIC (Haemophilus influenzae [9]) | MIC (Moraxella catarrhalis) | MIC (Escherichia coli) | half-life [10] | clearance [11] | AUC(0-inf) [12] |
| --- | --- | --- | --- | --- | --- | --- | --- | --- | --- | --- | --- | --- | --- | --- | --- |
| CCO/N=C(\C(=O)N[C@@H]1C(=O)N2C(C(=O)[O-])=C(/C=C/C[n+]3ccc4sc(/C([O-])=N/C#N)nc4c3)CS[C@H]12)c1csc(N)n1.[Na+] | 24.5 µg·h/mL | 2.86 h | 0.0408 L/h/kg | 0.59 | 0.16 | 0.5 mg/L | 0.125 mg/L | 0.25 mg/L | 0.063 mg/L | 0.063 mg/L | 0.5 mg/L | 0.25 mg/L | 0.7 h | 0.84 L/h/kg | 23.7 µg·h/mL |
| CCO/N=C(\C(=O)N[C@@H]1C(=O)N2C(C(=O)[O-])=C(/C=C/C[n+]3ccc(-c4cc(/C([O-])=N/C#N)[nH]n4)cc3)CS[C@H]12)c1csc(N)n1.[Na+] | 35.4 µg·h/mL | 4.43 h | 0.0288 L/h/kg | 0.75 | 0.27 | 0.25 mg/L | 0.125 mg/L | 0.25 mg/L | 0.063 mg/L | 0.125 mg/L | 2 mg/L | 0.125 mg/L | 1.03 h | 1.15 L/h/kg | 17.4 µg·h/mL |
| CCO/N=C(\C(=O)N[C@@H]1C(=O)N2C(C(=O)[O-])=C(/C=C/C[n+]3ccc4c(/C([O-])=N\C#N)cccc4c3)CS[C@H]12)c1csc(N)n1.[Na+] | 10.6 µg·h/mL | 1.52 h | 0.0954 L/h/kg | 0.97 | 0.42 | 0.5 mg/L | 0.25 mg/L | 0.5 mg/L | 0.063 mg/L | 0.125 mg/L | 2 mg/L | 0.125 mg/L | 0.73 h | 1.41 L/h/kg | 14.2 µg·h/mL |
| CCO/N=C(\C(=O)N[C@@H]1C(=O)N2C(C(=O)[O-])=C(/C=C\C[n+]3ccc(-c4cc(/C([O-])=N/C#N)[nH]n4)cc3)CS[C@H]12)c1csc(N)n1.[Na+] |  |  |  |  |  | 0.25 mg/L | 0.5 mg/L | 1 mg/L | 0.25 mg/L | 0.5 mg/L | 1 mg/L | 0.125 mg/L |  |  |  |
| CCO/N=C(\C(=O)N[C@@H]1C(=O)N2C(C(=O)[O-])=C(/C=C/C[n+]3ccc(-c4csc(/C([O-])=N/C#N)n4)cc3)CS[C@H]12)c1csc(N)n1.[Na+] | 48 µg·h/mL | 5.16 h |  | 0.69 | 0.23 | 0.5 mg/L | 0.125 mg/L | 0.25 mg/L | 0.063 mg/L | 0.25 mg/L | 2 mg/L | 0.125 mg/L | 0.74 h | 0.732 L/h/kg | 27.4 µg·h/mL |
| CCO/N=C(\C(=O)N[C@@H]1C(=O)N2C(C(=O)[O-])=C(/C=C/C[n+]3ccc4[nH]c(/C([O-])=N/C#N)cc4c3)CS[C@H]12)c1csc(N)n1.[Na+] | 20.9 µg·h/mL | 3.35 h | 0.048 L/h/kg | 0.73 | 0.33 | 0.5 mg/L | 0.25 mg/L | 0.5 mg/L | 0.063 mg/L | 0.125 mg/L | 4 mg/L | 0.25 mg/L | 0.63 h | 0.654 L/h/kg | 30.4 µg·h/mL |
| CCO/N=C(\C(=O)N[C@@H]1C(=O)N2C(C(=O)[O-])=C(C=CC[n+]3ccc(-c4cc(/C([O-])=N/C#N)[nH]n4)cc3)CS[C@H]12)c1csc(N)n1.[Na+] |  |  |  | 0.76 |  | 0.25 mg/L | 0.25 mg/L | 0.5 mg/L | 0.125 mg/L | 0.25 mg/L | 1 mg/L | 0.125 mg/L | 0.85 h | 1.15 L/h/kg | 17.4 µg·h/mL |
| CCO/N=C(\C(=O)N[C@@H]1C(=O)N2C(C(=O)[O-])=C(/C=C/C[n+]3ccc(/C([O-])=N/C#N)cc3)CS[C@H]12)c1csc(N)n1.[Na+] | 9.7 µg·h/mL | 1.22 h | 0.11 L/h/kg | 0.92 | 0.59 | 0.5 mg/L | 0.25 mg/L | 0.5 mg/L | 0.063 mg/L | 0.125 mg/L | 1 mg/L | 0.25 mg/L | 0.72 h | 1.37 L/h/kg | 14.6 µg·h/mL |
